Structures are written as SMILES. Calls of active or inactive are those of the source. No cut-off for these calls is given here.

In assay [1] the test system is KB. The assay can be described thus: Antiproliferative activity against human KB cells at 40 uM after 72 hrs by SRB assay. Type of assay: functional, cell-based. For orientation: The SRB assay estimates cell density from bound dye.
In assay [2] the test system is MCF7. The assay can be described thus: Antiproliferative activity against human MCF7 cells at 40 uM after 72 hrs by SRB assay. It counts as functional, cell-based.
The species entered for assay [3] is Homo sapiens. The assay can be described thus: Antiproliferative activity against human KBVIN cells at 40 uM after 72 hrs by SRB assay. It counts as functional, cell-based.
The test system of assay [4] is A549. In words: Antiproliferative activity against human A549 cells at 40 uM after 72 hrs by SRB assay. It counts as functional, cell-based.
Assay [5] has as its system MDA-MB-231. In words: Antiproliferative activity against human MDA-MB-231 cells at 40 uM after 72 hrs by SRB assay. It counts as functional, cell-based.
Assay [6] relates to MDA-MB-231. The assay can be described thus: Antiproliferative activity against human MDA-MB-231 cells after 48 hrs by SRB assay. To be noted: MDA-MB-231, 48 h. It counts as functional, cell-based.
For assay [7], the system named is MCF7. In words: Antiproliferative activity against human MCF7 cells after 48 hrs by SRB assay. Type of assay: functional, cell-based. To be noted: MCF7, 48 h.
A short description of assay [8]: Antiproliferative activity against human KBVIN cells after 24 hrs by SRB assay. Type of assay: functional, cell-based. The essentials: (§1)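 SRB assay. Cell suspensions were seeded at 4000–12 000 cells/well in RPMI-1640 with 2 mM L-glutamine, 25 mM HEPES, 10% FBS, streptomycin and penicillin. Cells were exposed to compounds for 72 h. For the time course, cells were plated 24 h before treatment and then exposed for 24, 48 or 72 h. Cells were fixed in 10% TCA and stained with 0.04% SRB. Bound dye was dissolved in 10 mM Tris and read at 515 nm.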

For assay [9], the system named is MDA-MB-231. In words: Antiproliferative activity against human MDA-MB-231 cells after 24 hrs by SRB assay. It counts as functional, cell-based. The note with it: MDA-MB-231, 24 h.
The subject of assay [10] is KB. The assay can be described thus: Antiproliferative activity against human KB cells after 48 hrs by SRB assay. It counts as functional, cell-based.
Assay [11] in a line: Antiproliferative activity against human KBVIN cells after 48 hrs by SRB assay. It counts as functional, cell-based. The essentials: as §1
Assay [12] relates to A549. In words: Antiproliferative activity against human A549 cells after 48 hrs by SRB assay. It counts as functional, cell-based. The note with it: A549, 48 h. In a few lines:
(§2)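 Time-course: cells seeded at 4000–12 000 per well 24 h before compound exposure for 24, 48 or 72 h, as named in the line. Cells then fixed in 10% trichloroacetic acid, stained with 0.04% SRB, and dye solubilized in 10 mM Tris base read at 515 nm. […] Medium RPMI-1640 with 10% FBS.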

In assay [13] the test system is A549. The assay can be described thus: Antiproliferative activity against human A549 cells after 24 hrs by SRB assay. The note with it: A549, 24 h. It counts as functional, cell-based. In a few lines:
as §2

The test system of assay [14] is MCF7. In words: Antiproliferative activity against human MCF7 cells after 72 hrs by SRB assay. To be noted: MCF7, 72 h. It counts as functional, cell-based.
Assay [15] has as its system MCF7. In words: Antiproliferative activity against human MCF7 cells after 24 hrs by SRB assay. It counts as functional, cell-based. To be noted: MCF7, 24 h.
The nature of assay [16]: Antiproliferative activity against human KBVIN cells after 72 hrs by SRB assay. Type of assay: functional, cell-based. In a few lines:
as §1

The subject of assay [17] is KB. The assay can be described thus: Antiproliferative activity against human KB cells after 24 hrs by SRB assay. Type of assay: functional, cell-based.
For assay [18], the system named is MDA-MB-231. The assay can be described thus: Antiproliferative activity against human MDA-MB-231 cells after 72 hrs by SRB assay. It counts as functional, cell-based. The note with it: MDA-MB-231, 72 h.
For assay [19], the system named is A549. In words: Antiproliferative activity against human A549 cells after 72 hrs by SRB assay. It counts as functional, cell-based. To be noted: A549, 72 h. In a few lines:
as §2

For assay [20], the system named is KB. The assay can be described thus: Antiproliferative activity against human KB cells after 72 hrs by SRB assay. It counts as functional, cell-based.
The species entered for assay [21] is Homo sapiens. In words: Antiproliferative activity against human renal cancer cells at 10 to 100 nM after 48 hrs by SRB assay. It counts as functional, cell-based.
For another assay, the system named is Melanoma cell. The assay can be described thus: Antiproliferative activity against human melanoma cells at 10 to 100 nM after 48 hrs by SRB assay. It counts as functional, cell-based.
The next assay deals with CNS carcinoma cell. In words: Antiproliferative activity against human CNS cancer cells at 10 to 100 nM after 48 hrs by SRB assay. It counts as functional, cell-based.
The next assay concerns NCI/ADR-RES. The assay can be described thus: Antiproliferative activity against human NCI-ADR-RES cells after 48 hrs by SRB assay.
The subject of a further assay is Ovarian carcinoma cell. In words: Antiproliferative activity against human ovarian cancer cells at 10 to 100 nM after 48 hrs by SRB assay. It counts as functional, cell-based.
Assay [22] concerns MDA-MB-231. In words: Cell cycle arrest in human MDA-MB-231 cells assessed as accumulation at sub-G1 phase at 10 times IC50 after 48 hrs by propidium iodide staining based flow cytometry. Type of assay: functional. In a few lines:
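DMSO served as vehicle control and combretastatin A-4 at 0.1 μM as the G2/M-arrest control. Harvested cells were fixed and stained with propidium iodide plus RNase. DNA content was analysed by flow cytometry, and sub-G1 cells were counted. Each experiment was done at least twice.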
(Flow cytometry measures light scatter and fluorescence of single cells or particles in a stream.)

For assay [23], the species on record is Homo sapiens. The assay can be described thus: Antiproliferative activity against human […] cells at 10 to 100 nM after 48 hrs by SRB assay. Type of assay: functional, cell-based.
In another assay the test system is Leukemia cell. In words: Antiproliferative activity against human leukemia cells at 10 to 100 nM after 48 hrs by SRB assay. Type of assay: functional, cell-based.
The test system of another assay is Prostatic carcinoma cell. The assay can be described thus: Antiproliferative activity against human prostate cancer cells at 10 to 100 nM after 48 hrs by SRB assay. Type of assay: functional.
Assay [24] is filed under the species Homo sapiens. In words: Antiproliferative activity against human non-small cell lung cancer cells at 10 to 100 nM after 48 hrs by SRB assay. Type of assay: functional.
A further assay concerns Breast carcinoma cell. The assay can be described thus: Antiproliferative activity against human breast cancer cells at 10 to 100 nM after 48 hrs by SRB assay. It counts as functional, cell-based.

On to `C=C[C@H]1[C@H](O[C@@H]2O[C@H](CO)[C@@H](O)[C@H](O)[C@H]2OC(=O)/C=C/c2cc(OC)c(O)c(OC)c2)OC=C2C(=O)N3CCc4cc(O)c(OC)cc4[C@H]3C[C@H]21`, for which the result with KB [1], in the assay with MCF7 [2], in the assay listed under Homo sapiens [3], in the assay on A549 [4] and in the assay on MDA-MB-231 [5] was inactive.

As to `CC[C@H]1CN2CCc3cc(O)c(OC)cc3[C@@H]2C[C@@H]1C[C@H]1NCCc2c1[nH]c1ccc(O)cc21`, the IC50 – broadly, the concentration at which inhibition is half-maximal – in the assay with MDA-MB-231 [6] is 230 nM; with MCF7 [7], 270 nM; in [8], > 10000 nM; in the assay on MDA-MB-231 [9], 190 nM; with KB [10], 470 nM; in assay [11] it was > 10000 nM. The IC50 in the assay with A549 [12] is 300 nM; in the assay with A549 [13], 360 nM; in the assay on MCF7 [14], 380 nM; in the assay with MCF7 [15], 250 nM; in assay [16], > 10000 nM; in the assay with KB [17], 290 nM. The figures for the IC50 with MDA-MB-231 [18], with A549 [19] and in the assay with KB [20] were 220 nM, 620 nM and 620 nM, respectively.

With `C=C[C@H]1[C@H](O[C@@H]2O[C@H](CO)[C@@H](O)[C@H](O)[C@H]2OC(=O)/C=C/c2cc(OC)c(O)c(OC)c2)OC=C2C(=O)N3CCc4cc(O)c(O)cc4[C@H]3C[C@H]21`, the result in the assay on KB [1], in the assay on MCF7 [2], in the assay filed under Homo sapiens [3], with A549 [4] and with MDA-MB-231 [5] was inactive.

Consider `COc1cccc2c1C(=O)c1c(O)c3c(c(O)c1C2=O)C[C@@](O)(C(=O)CO)C[C@@H]3O[C@H]1C[C@H](N)[C@H](O)[C@H](C)O1` [DOXORUBICIN], for which the IC50 in assay [8] was > 1000 nM; in the assay with KB [10], 340 nM; in assay [11] it was > 1000 nM; in [16], > 1000 nM; with KB [17], 820 nM; with KB [20], 220 nM.

In the case of `CC[C@H]1CN2CCc3c(cc(OC)c(OC)c3O)[C@@H]2C[C@@H]1C[C@H]1NCCc2c1[nH]c1ccc(O)cc21`, the IC50 stood at 80 nM with MDA-MB-231 [6]; 160 nM with MCF7 [7]; 8900 nM in assay [8]; 60 nM in the assay on MDA-MB-231 [9]; 150 nM in the assay with KB [10]; 11100 nM in [11]. For the same molecule, the IC50 with A549 [12] is 230 nM; in the assay with A549 [13], 210 nM; with MCF7 [14], 210 nM; in the assay on MCF7 [15], 120 nM; in assay [16], > 10000 nM; with KB [17], 90 nM. For the same molecule, the IC50 was 80 nM in the assay on MDA-MB-231 [18], 280 nM in the assay on A549 [19] and 210 nM in the assay on KB [20]. The result in the assay filed under Homo sapiens [21], with Melanoma cell, in the assay with CNS carcinoma cell, with NCI/ADR-RES, in the assay on Ovarian carcinoma cell and in the assay with MDA-MB-231 [22] was Active. Besides, the result in the assay filed under Homo sapiens [23], with Leukemia cell, in the assay on Prostatic carcinoma cell, in the assay filed under Homo sapiens [24] and in the assay on Breast carcinoma cell was Active.

For `CC(=O)O[C@H]1C(=O)[C@@]2(C)[C@H]([C@H](OC(=O)c3ccccc3)[C@]3(O)C[C@H](OC(=O)[C@H](O)[C@@H](NC(=O)c4ccccc4)c4ccccc4)C(C)=C1C3(C)C)[C@]1(OC(C)=O)CO[C@@H]1C[C@@H]2O` [PACLITAXEL], the IC50 in assay [8] was > 3000 nM; in assay [11], 2880 nM; in assay [16], 2380 nM.

For the origin of these results see ChEMBL document CHEMBL4196149, “Antiproliferative Alkaloids from Alangium longiflorum, an Endangered Tropical Plant Species” (J Nat Prod, 2018).
